Active and inactive are the calls of the source. The calls are words filed in the database; no cut-off is given here. Bridge positions count the residues as written; N and C are the ends. Square brackets hold non-standard residues; d marks the D form. Peptide text beside a SMILES is read from it. ΔPro = O=C(O)[C@@H]1C=CCN1; Mpa = O=C(O)CCS
Columns and labels:
Rattus norvegicus [1] = assay: Induction in blood pressure in rat after single intravenous bolus injection; type: functional
Outline: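 Pressor assay in anesthetized male rats following the U.S. Pharmacopeia procedure. Specific activity obtained by the Schild four-point design against the U.S.P. posterior pituitary reference standard; results in units/mg on anhydrous peptide weight.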

Gallus gallus = assay: Reduction in vasomotor depression in chicken after single intravenous bolus injection; type: functional
Outline: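 Avian vasodepressor assay in conscious chickens (Coon method per U.S. Pharmacopeia, modified by Munsick et al.). Four-point Schild design against the U.S.P. posterior pituitary reference standard; results in units/mg on anhydrous weight.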

Rattus norvegicus [2] = assay: Antidiuretic effect in Brattleboro rat assessed as maximal depressions of urine flow after single intravenous bolus injection; type: functional
Rattus norvegicus [3] = species on record: Rattus norvegicus; assay: Induction in uterus contraction in isolated rat uterine horns in vitro
Rattus norvegicus [4] = assay: Decrease in glomerular filtration rate in Sprague-Dawley rat at 1.6 x 10^-11 mol, single intravenous bolus injection; type: functional, organism-based; settings: in the assay text read “1.6 x 10^-12 mol” for “1.6 x 10^-11 mol”
Outline: (§1)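 Renal clearance in six male Sprague-Dawley rats, 250–275 g, under Inactin (10 mg/100 g ip), hydrated to 8% body weight with 2% ethanol/0.5% glucose. Infusion of 3% inulin, 1% mannitol, 0.6% NaCl, 2% alcohol at about 10 mL/h; 60 min equilibration; body temperature 37 °C. Urine volume determined gravimetrically, GFR from inulin (anthrone method), Na/K by flame photometry.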

Rattus norvegicus [5] = assay: Induction in blood pressure in rat at 1.6 x 10^-12 mol, single intravenous bolus injection; type: functional, organism-based
Outline: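 Hydrated, Inactin-anesthetized male Sprague-Dawley rats with carotid artery cannulated; arterial pressure recorded on a physiograph after a single intravenous bolus of 1.6×10^-12 mol (21 microunits).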

Rattus norvegicus [6] = assay: Reduction in fractional excretion of sodium in Sprague-Dawley rat at 1.6 x 10^-11 mol, single intravenous bolus injection; type: functional, organism-based; settings: in the assay text read “1.6 x 10^-12 mol” for “1.6 x 10^-11 mol”; outline: as §1
Rattus norvegicus [7] = assay: Increase in urine osmolality in Sprague-Dawley rat measured per liter at 1.6 x 10^-12 mol, single intravenous bolus injection (reference value: 200 mosm)
Rattus norvegicus [8] = assay: Reduction in urine flow in Sprague-Dawley rat at 1.6 x 10^-11 mol, single intravenous bolus injection; type: functional, organism-based; settings: in the assay text read “1.6 x 10^-12 mol” for “1.6 x 10^-11 mol”; outline: as §1
Rattus norvegicus [9] = assay: Reduction in urine flow in Sprague-Dawley rat at 4.2 x 10^-11 mol, single intravenous bolus injection; type: functional, organism-based
Outline: (§2)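 Six male Sprague-Dawley rats (250–275 g), Inactin 10 mg/100 g i.p., hydrated to 8% body weight; carotid, jugular and bladder cannulated, 37 °C. Inulin/mannitol/NaCl infusion (300 mosm) ~10 mL/h, 60 min equilibration. Blood pressure from the carotid; urine volume weighed, four postinjection samples; GFR from inulin (anthrone); sodium by flame photometry.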

Rattus norvegicus [10] = assay: Increase in urine osmolality in Sprague-Dawley rat measured per liter at 4.2 x 10^-11 mol, single intravenous bolus injection (reference value: 200 mosm); type: functional
Rattus norvegicus [11] = assay: Decrease in glomerular filtration rate in Sprague-Dawley rat at 1.6 x 10^-12 mol, single intravenous bolus injection
Rattus norvegicus [12] = assay: Induction in blood pressure in rat at 4.2 x 10^-11 mol, single intravenous bolus injection; type: functional, organism-based; outline: as §2
Rattus norvegicus [13] = assay: Reduction in fractional excretion of sodium in Sprague-Dawley rat at 4.2 x 10^-11 mol, single intravenous bolus injection; type: functional, organism-based; outline: as §2

Row | SMILES | Activity (Rattus norvegicus [1]) [U/mg] | Activity (Gallus gallus) [U/mg] | Activity (Rattus norvegicus [2]) [U/mg] | Activity (Rattus norvegicus [3]) [U/mg] | inhibition (Rattus norvegicus [4]) | Activity (Rattus norvegicus [5]) | inhibition (Rattus norvegicus [6]) | Activity (Rattus norvegicus [7]) [milliosmole] | inhibition (Rattus norvegicus [8]) | inhibition (Rattus norvegicus [9]) | Activity (Rattus norvegicus [10]) [milliosmole] | inhibition (Rattus norvegicus [11]) | Activity (Rattus norvegicus [12]) | inhibition (Rattus norvegicus [13])
1 | N=C(N)NCCC[C@H](NC(=O)[C@@H]1C=CCN1C(=O)[C@@H]1CSSCCC(=O)N[C@@H](Cc2ccc(O)cc2)C(=O)N[C@@H](Cc2ccccc2)C(=O)N[C@@H](CCC(N)=O)C(=O)N[C@@H](CC(N)=O)C(=O)N1)C(=O)NCC(N)=O | 240 | 345 | 4134 | 69 | – | – | – | – | – | – | – | – | – | –
2 | N=C(N)NCCC[C@H](NC(=O)[C@@H]1CCCN1C(=O)[C@@H]1CSSCCC(=O)N[C@@H](Cc2ccccc2)C(=O)N[C@@H](Cc2ccccc2)C(=O)N[C@@H](CCC(N)=O)C(=O)N[C@@H](CC(N)=O)C(=O)N1)C(=O)NCC(N)=O ([Mpa]FFQNCPRG-NH2; disulfide 1-6) | 29 | <1 | 810 | 0.3 | – | – | – | – | – | – | – | – | – | –
3 | N=C(N)NCCC[C@H](NC(=O)[C@@H]1C=CCN1C(=O)[C@@H]1CSSCCC(=O)N[C@@H](Cc2ccccc2)C(=O)N[C@@H](Cc2ccccc2)C(=O)N[C@@H](CCC(N)=O)C(=O)N[C@@H](CC(N)=O)C(=O)N1)C(=O)NCC(N)=O ([Mpa]FFQNC[ΔPro]RG-NH2; disulfide 1-6) | – | 2.9 | 13000 | 6 | Active | inactive | Active | 700 | Active | – | – | – | – | –
4 | N=C(N)NCCCC(NC(=O)[C@@H]1CCCN1C(=O)[C@@H]1CSSCCC(=O)N[C@@H](Cc2ccc(O)cc2)C(=O)N[C@@H](Cc2ccccc2)C(=O)N[C@@H](CCC(N)=O)C(=O)N[C@@H](CC(N)=O)C(=O)N1)C(=O)NCC(N)=O (single isomer, unassigned) [DESMOPRESSIN] | 395 | 160 | 1400 | 29 | – | – | – | – | – | – | – | – | – | –
5 | N=C(N)NCCC[C@H](NC(=O)[C@@H]1CCCN1C(=O)[C@@H]1CSSC[C@H](N)C(=O)N[C@@H](Cc2ccc(O)cc2)C(=O)N[C@@H](Cc2ccccc2)C(=O)N[C@@H](CCC(N)=O)C(=O)N[C@@H](CC(N)=O)C(=O)N1)C(=O)NCC(N)=O [VASOPRESSIN] | 487 | 100 | 503 | 12 | – | – | – | – | – | Active | 700 | Active | Active | Active

Source: ChEMBL document CHEMBL3244069, “Synthesis and biological activities of arginine-vasopressin analogues designed from a conformation-activity approach” (1979)
